This is a sample that favours compounds with a hit; in the whole collection about 2.5% have one here.
MsrA inh: bovine MsrA enzyme inhibitors, primary screen, biochemical, absorbance, HTS | AID 651718, 2012 | inhibition, % at 15.5 µM | purified bovine MsrA, absorbance read-out | Methionine sulfoxide reductase A (Bos taurus) | 360,000 tested, 0.75% active; in the data active means inhibition above about 4.5%
NR2E3 ag-1: NR2E3 agonists in two-hybrid cells, primary screen, cell-based, luminescence, CHO-S, Gal4-NCOR/VP16-NR2E3. Photoreceptor-specific nuclear receptor (Homo sapiens), Q9Y5X4. luciferase. inhibition of corepressor binding, % at 3.98 µM. 360,000 tested, 0.35% active;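 active means inhibition above the mean of all tested compounds plus 3 SD, cut at about 70% in these data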;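 further: higher means lower luciferase signal from less NR2E3 corepressor binding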
bovine MsrA act: bovine MsrA enzyme activators, primary screen, biochemical, absorbance, HTS; Methionine sulfoxide reductase A (Bos taurus); AID 602163, 2012; purified bovine MsrA, absorbance read-out; activation, % at 10.6 µM; 360,000 tested, 0.3% active; in the data active means activation above about 7.5%
NadD inh: inhibitors of S. aureus NadD, primary screen, biochemical, colorimetric, uHTS; Nicotinate-nucleotide adenylyltransferase NadD (Staphylococcus aureus N315); purified NadD enzyme, colorimetric absorbance read-out; inhibition, % at 20 µM; 360,000 tested, 0.78% active; AID 602399, 2012; in the data active means inhibition above about 26%
GalR3 antagonist: GalR3 antagonists in HEK293 cells, primary screen, cell-based, fluorescence readout; inhibition, % at 3 µM; 360,000 tested, 0.44% active; HEK293 GalR3-CNG cAMP membrane potential fluorescence; galR3 body fused to GalR1 C-terminus; AID 651719, 2012;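 active means inhibition above the screen-wide average plus 3 SD, cut at about 13% in these data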;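 further: forskolin and galanin both at EC90 stimulate the cells; cAMP rise reported by CNG channel membrane potential dye signal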
Target sequence (O60755 1-299 limits assumed): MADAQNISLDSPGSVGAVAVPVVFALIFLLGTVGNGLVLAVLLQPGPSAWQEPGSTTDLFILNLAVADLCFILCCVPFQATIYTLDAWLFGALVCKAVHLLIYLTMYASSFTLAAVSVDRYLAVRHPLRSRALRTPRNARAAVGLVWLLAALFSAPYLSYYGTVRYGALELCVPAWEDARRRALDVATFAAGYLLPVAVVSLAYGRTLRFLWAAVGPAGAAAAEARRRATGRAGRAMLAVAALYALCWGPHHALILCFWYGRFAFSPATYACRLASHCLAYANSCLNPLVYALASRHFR
NR2E3 ag-2: inhibitors of NR2E3-RetCOR corepressor binding, primary screen, NR2E3 agonist project, biochemical, TR-FRET, GST-NR2E3, biotin-RetCOR | Photoreceptor-specific nuclear receptor (Homo sapiens), Q9Y5X4 | 1536-well | inhibition of corepressor binding, % at 4.78 µM | 320,000 tested, 0.12% active | AID 2300, 2010;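 active means percent inhibition above the cutoff of mean plus 3 SD of all tested compounds, set per screening campaign, cut at about 20% in these data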
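Material – GST-tagged NR2E3 plus biotinylated RetCOR corepressor · Quantity – NR2E3 fusion 1.35 nM · Times – 5 h incubation at 4 °C · Medium – pH 7.5 Tris-based buffer · Technique – TR-FRET, Eu(K)-anti-GST donor, streptavidin-D2 acceptor, ex 340, em 617/671 nm · Benchmarks – high control biotin, low control 0.6% DMSO · Format – 1536-well plates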
Each line names hits and unclear results; the compound was inactive in the other large screens.

Cc1ccc(C2=NN=C(NC(=O)CSc3nnc4c5ccccc5n(C)c4n3)SC2)cc1	NadD inh 82.4 (no result: MsrA inh, GalR3 antagonist)
COc1ccc(C(=O)Nc2nnc(CC(=O)N/N=C/c3ccc(O)cc3O)s2)cc1	NadD inh 34
COc1cc(/C=C2/SC(=S)N(CC(=O)O)C2=O)ccc1OCC(=O)Nc1ccc(C)c(C)c1	NadD inh 30
COc1ccccc1C(=O)c1c(C)c(CCC#N)n2ccccc12	none
CCNC(=O)CSc1nc2ccccc2c(=O)n1OC	none
CCCc1ccc(C2C3=C(CC(C)(C)CC3=O)NC3=C2C(=O)c2ccccc23)cc1 (stereo unspecified)	none
Cc1ccc(C(=O)Nc2nnc(CC(=O)N/N=C/c3ccncc3)s2)cc1	none
CCOc1ccccc1C(c1c(C)n(C)n(-c2ccccc2)c1=O)c1c(C)n(C)n(-c2ccccc2)c1=O	none
COc1ccc(NC(=O)COc2ccc3oc(=O)cc(C)c3c2)cc1	none
CCOc1ccc(NC(=O)c2ccc(CNc3c(NC4CCCCC4)c(=O)c3=O)cc2)cc1	none
COc1ccc(/C(O)=C2/C(=O)C(=O)N(CCCN(C)C)C2c2cccc(Cl)c2)cc1OC (stereo unspecified)	MsrA inh 9.6
Cc1ccccc1-n1nc2c(c1NC(=O)c1ccc(Br)o1)CSC2	NadD inh 49.6 (no result: MsrA inh, GalR3 antagonist)
NC(=S)n1[nH]c(-c2ccc([N+](=O)[O-])cc2)c(N=Nc2ccccc2[N+](=O)[O-])c1=O	NadD inh 64.5 (no result: NR2E3 ag-2)
CN(C)C=NC(=O)c1cc(C(=O)c2ccc(F)cc2)c[nH]1	none
Cc1cccc(C)c1OCC(=O)NNC(=O)CCNC(=O)c1ccc(Br)cc1	none
CCc1ccc(/C=C2\SC(=S)N(CCCC(=O)Nc3ccccn3)C2=O)cc1	none
COc1cc(/C=C/C(=O)Nc2ccc3nc4n(c(=O)c3c2)CCCC4)cc(OC)c1OC	MsrA inh 4.6
O=C(COC(=O)c1ccc(F)c(S(=O)(=O)N2CCOCC2)c1)c1ccccc1	none (no result: NR2E3 ag-2)
CCCN1C2CCCC1CC(NC(=O)c1ccc(F)cc1)C2 (stereo unspecified)	none
O=C(NCCCNc1ccc(C(F)(F)F)cc1[N+](=O)[O-])c1cc(F)c(F)cc1Cl	bovine MsrA act 8.7
CC(OC(=O)c1c2c(nc3ccccc13)/C(=C\c1ccc3c(c1)OCO3)CCC2)C(=O)Nc1ccc(S(N)(=O)=O)cc1 (stereo unspecified)	NadD inh 44.4 (no result: MsrA inh, GalR3 antagonist, NR2E3 ag-2)
CC(=O)c1ccc(NC(=O)CN2C(=O)/C(=C/C=C/c3ccccc3)SC2=S)cc1	NadD inh 36
CCOC(=O)C1=CC[C@@H](c2ccccc2Cl)N(S(=O)(=O)c2ccc(C)cc2)[C@H]1C(=O)OCC	none
COc1ccc(CN2C(=O)C(CC(=O)NCCCCc3ccccc3)CC(C(=O)N3CCCCCC3)=C2C)cc1 (stereo unspecified)	none (no result: NR2E3 ag-2)
O=C1c2ccc(-c3ccc(F)cc3OCc3ccccc3)cc2S(=O)(=O)c2cccc(C(=O)N3CCN(c4ncc(Br)cn4)CC3)c21	NadD inh 58 (no result: NR2E3 ag-2)
COc1ccc(/C=N/NC(=O)c2nc(-c3ccccc3)n(-c3ccccc3)n2)c(O)c1	NadD inh 41.4
Cn1c2ccccc2c2cc(/C=N/NC(=O)c3ccc(O)cc3O)ccc21	NadD inh 40 (no result: MsrA inh, GalR3 antagonist)
CC1(C)N=C(N)NC(=NCCCOc2ccc([N+](=O)[O-])cc2)N1	none (no result: MsrA inh, GalR3 antagonist, NR2E3 ag-2)
CC(=O)NCCc1ccc(O)cc1	none
CN(C)S(=O)(=O)c1cccc(C(=O)Nc2ccc(S(=O)(=O)N3CCCC3)cc2)c1	none
NC(=S)n1[nH]c(-c2ccc([N+](=O)[O-])cc2)c(N=Nc2cccc([N+](=O)[O-])c2)c1=O	NadD inh 77.1 (no result: NR2E3 ag-2)
Cc1c(N=Nc2c(-c3ccc([N+](=O)[O-])cc3)[nH]n(C(N)=S)c2=O)cccc1[N+](=O)[O-]	NadD inh 80.7 (no result: NR2E3 ag-2)
O=C(CCN1C(=O)/C(=C/C=C/c2ccccc2)SC1=S)Nc1ccccn1	NadD inh 37
CCC1CCCCN1S(=O)(=O)c1ccc(C(=O)Nc2nnc(-c3ccccc3Cl)o2)cc1 (stereo unspecified)	NadD inh 42 (no result: MsrA inh, GalR3 antagonist)
CC(C)(C)c1cc(NC(=O)Nc2ccccc2)no1	bovine MsrA act 8.2
Cc1ccc(C(=O)Nc2nnc(CC(=O)N/N=C/c3ccc(O)c(O)c3)s2)cc1	NadD inh 37
COc1ccc(S(=O)(=O)c2c(N)n(Cc3ccco3)c3nc4ccccc4nc23)cc1	NadD inh 34.3
Cn1c(=O)c2[nH]c(=O)[nH]c2n(C)c1=O	none (no result: NR2E3 ag-2)
CCCc1c(C(=O)N/N=C/c2ccc(OC)c(OCc3ccccc3)c2)nnn1-c1nonc1N	none
O=C(CCN1C(=O)/C(=C/C=C/c2ccccc2)SC1=S)Nc1cccnc1	none
O=C(O)C1=CC(=C(c2ccc(O)c(C(=O)O)c2)c2ccc(O)c(C(=O)O)c2)C=CC1=O	NR2E3 ag-2 30 (no result: MsrA inh, NR2E3 ag-1, bovine MsrA act, NadD inh, GalR3 antagonist)
N=C1/C(=C\c2ccc(OC(=O)c3ccccc3Cl)cc2)C(=O)N=C2SC(N3CCOCC3)=NN12	NadD inh 48
COc1cc(/C=N/Nc2cccc(C)c2)cc(Br)c1O	NadD inh 26 (no result: NR2E3 ag-2)
COc1ccc(C=C2OC(=O)C(C(C)=O)=C2O)cc1	MsrA inh 9.1 (no result: NR2E3 ag-2)
CSCCC(NC(=O)CCNC(=O)c1ccccc1Cl)c1nc2ccccc2[nH]1 (stereo unspecified)	none
CCCC(=O)OCC(=O)Nc1cc([N+](=O)[O-])ccc1OC	MsrA inh 4.6
O=C(NNC(=S)NCc1ccccc1)c1cccnc1	none
CC(NC(=O)COC(=O)C1=NN(c2ccccc2)C(=O)CC1)c1ccccc1 (stereo unspecified)	none (no result: NR2E3 ag-2)
COCCNC(=O)c1csc2c1CCCC2	bovine MsrA act 12
COCCN=C1NN=C(c2cc(C)n(CC3CCCO3)c2C)CS1 (stereo unspecified)	none
Cc1ccccc1OCc1nnc(SCC(=O)NCc2ccccc2)n1C	none
O=C(c1ccco1)[C@@H]1[C@@H]2C(=O)N(c3ccc(Br)cc3)C(=O)[C@@H]2C2c3ccccc3C=CN21 (stereo partly specified)	NadD inh 32.1 (no result: NR2E3 ag-2)
COc1cc(/C=C2\C(=N)N3N=C(N4CCOCC4)SC3=NC2=O)ccc1OC(=O)c1ccccc1	NadD inh 37 (no result: GalR3 antagonist)
